Reference: ChEMBL document CHEMBL1124067, “Design of potent cyclic gonadotropin releasing hormone antagonists” (J Med Chem, 1988)
pKd: −log10 of the molar value. Several values for one entry are separate records, joined by “and”; a condition that tells them apart may be missing. Equal values may be shown once. Positions of bridges follow the written chain, without caps; N, C: chain ends. Non-standard residues stand in square brackets, D forms with d. Residues, ends and D or L forms follow the SMILES beside them. dPhe(4-Cl) = N[C@H](Cc1ccc(Cl)cc1)C(=O)O; dPhe(4-F) = N[C@H](Cc1ccc(F)cc1)C(=O)O; d2Nal = N[C@H](Cc1ccc2ccccc2c1)C(=O)O; d3Pal = N[C@H](Cc1cccnc1)C(=O)O; ΔPro = O=C(O)[C@@H]1C=CCN1; Dap = NC[C@H](N)C(=O)O

System: Rattus norvegicus
Assay: In vivo antiovulatory assay (AOA) carried out in rats injected sc
Type: functional
Procedure, shortened: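 Antiovulatory assay following Corbin and Beattie. Cycling rats injected sc at noon on proestrus with peptide dissolved in saline (200 μL). Dose in micrograms; read-out is the number of rats ovulating out of the total.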

SMILES	Dose
CC(=O)N[C@H](Cc1ccc2ccccc2c1)C(=O)N[C@H](Cc1ccc(Cl)cc1)C(=O)N[C@H](Cc1cccnc1)C(=O)N[C@@H](CO)C(=O)N[C@@H](CCCNC(=N)N)C(=O)N[C@H](Cc1cccnc1)C(=O)N[C@@H](CC(C)C)C(=O)N[C@@H](CCCNC(=N)N)C(=O)N1CCC[C@H]1C(=O)N[C@H](C)C(N)=O (Ac-[d2Nal][dPhe(4-Cl)][d3Pal]SR[d3Pal]LRP[dA]-NH2) [listing 1 of 2 here]	0.5 µg and 1 µg
CC(=O)N[C@H](Cc1ccc2ccccc2c1)C(=O)N[C@H](Cc1ccc(F)cc1)C(=O)N[C@H](Cc1c[nH]c2ccccc12)C(=O)N[C@H]1CC(=O)NC[C@@H](C(N)=O)NC(=O)[C@@H]2CCCN2C(=O)[C@H](CCCN=C(N)N)NC(=O)[C@H](CC(C)C)NC(=O)[C@@H](CCCN=C(N)N)NC(=O)[C@H](Cc2ccc(O)cc2)NC1=O (Ac-[d2Nal][dPhe(4-F)][dW]DY[dR]LRP[Dap]-NH2; lactam 4-10)	1 µg and 2.5 µg
CC(C)C[C@@H]1NC(=O)[C@@H](CCCN=C(N)N)NC(=O)[C@H](Cc2ccc(O)cc2)NC(=O)[C@@H](NC(=O)[C@@H](Cc2c[nH]c3ccccc23)NC(=O)[C@@H](Cc2ccc(F)cc2)NC(=O)[C@H](N)Cc2ccc3ccccc3c2)CSSC[C@@H](C(N)=O)NC(=O)[C@@H]2CCCN2C(=O)[C@H](CCCN=C(N)N)NC1=O	50 µg and 100 µg
CC(=O)N[C@H](Cc1ccc2ccccc2c1)C(=O)N[C@H](Cc1ccc(Cl)cc1)C(=O)N[C@H](Cc1cccnc1)C(=O)N[C@H]1CCC(=O)NC[C@@H](C(N)=O)NC(=O)[C@@H]2CCCN2C(=O)[C@H](CCCNC(=N)N)NC(=O)[C@H](CC(C)C)NC(=O)[C@@H](Cc2cccnc2)NC(=O)[C@H](CCCNC(=N)N)NC1=O [listing 1 of 2 here]	10 µg and 25 µg
CC(=O)NC[C@H](NC(=O)[C@@H](Cc1cccnc1)NC(=O)[C@@H](Cc1ccc(Cl)cc1)NC(=O)[C@@H](Cc1ccc2ccccc2c1)NC(C)=O)C(=O)N[C@@H](CCCN=C(N)N)C(=O)N[C@H](Cc1cccnc1)C(=O)N[C@@H](CC(C)C)C(=O)N[C@@H](CCCN=C(N)N)C(=O)N1CCC[C@H]1C(=O)N[C@@H](CC(N)=O)C(N)=O [listing 1 of 2 here]	50 µg

Molecular target: T1, Gonadotropin-releasing hormone receptor (Rattus norvegicus, UniProt P30969)
T1 sequence (P30969 whole entry): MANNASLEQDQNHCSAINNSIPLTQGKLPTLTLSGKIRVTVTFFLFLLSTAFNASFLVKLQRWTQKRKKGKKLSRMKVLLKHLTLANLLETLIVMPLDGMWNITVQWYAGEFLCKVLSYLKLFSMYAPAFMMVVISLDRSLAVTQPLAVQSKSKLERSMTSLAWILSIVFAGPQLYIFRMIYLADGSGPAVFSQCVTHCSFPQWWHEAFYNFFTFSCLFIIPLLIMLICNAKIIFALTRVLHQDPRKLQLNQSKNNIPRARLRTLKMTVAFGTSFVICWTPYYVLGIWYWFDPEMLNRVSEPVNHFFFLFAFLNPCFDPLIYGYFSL
Assay: Inhibitory binding constant for Gonadotropin-releasing hormone receptor

SMILES	pKd
CC(=O)N1CC=C[C@H]1C(=O)N[C@H](Cc1ccc(F)cc1)C(=O)N[C@H](Cc1c[nH]c2ccccc12)C(=O)N[C@@H](CO)C(=O)N[C@@H](Cc1ccc(O)cc1)C(=O)N[C@H](Cc1c[nH]c2ccccc12)C(=O)N[C@@H](CC(C)C)C(=O)N[C@@H](CCCNC(=N)N)C(=O)N1CCC[C@H]1C(=O)NCC(N)=O (Ac-[ΔPro][dPhe(4-F)][dW]SY[dW]LRPG-NH2)	9.57
CC(=O)N[C@H](Cc1ccc2ccccc2c1)C(=O)N[C@H](Cc1ccc(Cl)cc1)C(=O)N[C@H](Cc1cccnc1)C(=O)N[C@H]1CC(=O)NCCC[C@@H](C(N)=O)NC(=O)[C@@H]2CCCN2C(=O)[C@H](CCCNC(=N)N)NC(=O)[C@H](CC(C)C)NC(=O)[C@@H](Cc2cccnc2)NC(=O)[C@H](CCCNC(=N)N)NC1=O	7.96
CC(=O)NC[C@H](NC(=O)[C@@H](Cc1cccnc1)NC(=O)[C@@H](Cc1ccc(Cl)cc1)NC(=O)[C@@H](Cc1ccc2ccccc2c1)NC(C)=O)C(=O)N[C@@H](CCCN=C(N)N)C(=O)N[C@H](Cc1cccnc1)C(=O)N[C@@H](CC(C)C)C(=O)N[C@@H](CCCN=C(N)N)C(=O)N1CCC[C@H]1C(=O)N[C@@H](CC(N)=O)C(N)=O [listing 2 of 2 here]	9.00
CC(=O)N[C@H](Cc1ccc2ccccc2c1)C(=O)N[C@H](Cc1ccc(Cl)cc1)C(=O)N[C@H](Cc1cccnc1)C(=O)N[C@@H](CO)C(=O)N[C@@H](CCCNC(=N)N)C(=O)N[C@H](Cc1cccnc1)C(=O)N[C@@H](CC(C)C)C(=O)N[C@@H](CCCNC(=N)N)C(=O)N1CCC[C@H]1C(=O)N[C@H](C)C(N)=O (Ac-[d2Nal][dPhe(4-Cl)][d3Pal]SR[d3Pal]LRP[dA]-NH2) [listing 2 of 2 here]	9.62
CC(=O)N[C@H](Cc1ccc2ccccc2c1)C(=O)N[C@H](Cc1ccc(Cl)cc1)C(=O)N[C@H](Cc1cccnc1)C(=O)N[C@H]1CSSC[C@@H](C(N)=O)NC(=O)[C@@H]2CCCN2C(=O)[C@H](CCCNC(=N)N)NC(=O)[C@H](CC(C)C)NC(=O)[C@@H](Cc2cccnc2)NC(=O)[C@H](CCCNC(=N)N)NC1=O (Ac-[d2Nal][dPhe(4-Cl)][d3Pal]CR[d3Pal]LRPC-NH2; disulfide 4-10)	9.10

Second part, the molecule after the results:

pKd	SMILES
8.22	CC(=O)N[C@H](Cc1ccc2ccccc2c1)C(=O)N[C@H](Cc1ccc(F)cc1)C(=O)N[C@H](Cc1c[nH]c2ccccc12)C(=O)N[C@H]1CSSC[C@@H](C(N)=O)NC(=O)[C@@H]2CCCN2C(=O)[C@H](CCCN=C(N)N)NC(=O)[C@H](CC(C)C)NC(=O)[C@@H](CCCN=C(N)N)NC(=O)[C@H](Cc2ccc(O)cc2)NC1=O
8.00	CC(=O)N[C@H](Cc1ccc2ccccc2c1)C(=O)N[C@H](Cc1ccc(F)cc1)C(=O)N[C@H](Cc1c[nH]c2ccccc12)C(=O)N[C@H]1CNC(=O)C[C@@H](C(N)=O)NC(=O)[C@@H]2CCCN2C(=O)[C@H](CCCN=C(N)N)NC(=O)[C@H](CC(C)C)NC(=O)[C@@H](CCCN=C(N)N)NC(=O)[C@H](Cc2ccc(O)cc2)NC1=O
7.39	CC(=O)N[C@H](Cc1ccc2ccccc2c1)C(=O)N[C@H](Cc1ccc(F)cc1)C(=O)N[C@H](Cc1c[nH]c2ccccc12)C(=O)N[C@H]1CC(=O)NCCC[C@@H](C(N)=O)NC(=O)[C@@H]2CCCN2C(=O)[C@H](CCCN=C(N)N)NC(=O)[C@H](CC(C)C)NC(=O)[C@@H](CCCN=C(N)N)NC(=O)[C@H](Cc2ccc(O)cc2)NC1=O
8.35 and 8.00	CC(=O)N[C@H](Cc1ccc2ccccc2c1)C(=O)N[C@H](Cc1ccc(Cl)cc1)C(=O)N[C@H](Cc1cccnc1)C(=O)N[C@H]1CNC(=O)C[C@@H](C(N)=O)NC(=O)[C@@H]2CCCN2C(=O)[C@H](CCCNC(=N)N)NC(=O)[C@H](CC(C)C)NC(=O)[C@@H](Cc2cccnc2)NC(=O)[C@H](CCCNC(=N)N)NC1=O (Ac-[d2Nal][dPhe(4-Cl)][d3Pal][Dap]R[d3Pal]LRPD-NH2; lactam 4-10)
9.00	CC(=O)N[C@H](Cc1ccc2ccccc2c1)C(=O)N[C@H](Cc1ccc(Cl)cc1)C(=O)N[C@H](Cc1cccnc1)C(=O)N[C@H]1CCC(=O)NC[C@@H](C(N)=O)NC(=O)[C@@H]2CCCN2C(=O)[C@H](CCCNC(=N)N)NC(=O)[C@H](CC(C)C)NC(=O)[C@@H](Cc2cccnc2)NC(=O)[C@H](CCCNC(=N)N)NC1=O [listing 2 of 2 here]
8.96	CC(=O)N[C@H](Cc1ccc2ccccc2c1)C(=O)N[C@H](Cc1ccc(F)cc1)C(=O)N[C@H](Cc1c[nH]c2ccccc12)C(=O)N[C@H]1CCC(=O)NC[C@@H](C(N)=O)NC(=O)[C@@H]2CCCN2C(=O)[C@H](CCCN=C(N)N)NC(=O)[C@H](CC(C)C)NC(=O)[C@@H](CCCN=C(N)N)NC(=O)[C@H](Cc2ccc(O)cc2)NC1=O
8.96	CC(=O)N[C@H](Cc1ccc2ccccc2c1)C(=O)N[C@H](Cc1ccc(Cl)cc1)C(=O)N[C@H](Cc1cccnc1)C(=O)N[C@H]1CC(=O)NC[C@@H](C(N)=O)NC(=O)[C@@H]2CCCN2C(=O)[C@H](CCCNC(=N)N)NC(=O)[C@H](CC(C)C)NC(=O)[C@@H](Cc2cccnc2)NC(=O)[C@H](CCCNC(=N)N)NC1=O
< 7.00	CC(=O)N[C@H](Cc1ccc2ccccc2c1)C(=O)N[C@H](Cc1ccc(F)cc1)C(=O)N[C@H](Cc1c[nH]c2ccccc12)C(=O)N[C@H]1CNC(=O)C[C@@H](C(=O)NCC(N)=O)NC(=O)[C@H](CCCNC(=N)N)NC(=O)[C@H](CC(C)C)NC(=O)[C@@H](CCCNC(=N)N)NC(=O)[C@H](Cc2ccc(O)cc2)NC1=O

System: Rattus norvegicus
Assay: Effect of oral administration of compound (3 mg) on LH secretion by castrated male rats; ng of LH/mL
Type: functional
Procedure, shortened: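 Adult Sprague-Dawley male rats, castrated under light ether anesthesia 7-10 days before assay. Peptide dissolved in 2 N HOAc, then diluted in 0.1% BSA-0.04 M phosphate buffer pH 7.4. Given by gavage tube (0.5 mL) under ether. Blood sampled before treatment and 5 h after. Plasma LH in ng/mL, mean ± SEM, five rats per treatment.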

SMILES	Activity
CC(=O)NC[C@H](NC(=O)[C@@H](Cc1cccnc1)NC(=O)[C@@H](Cc1ccc(Cl)cc1)NC(=O)[C@@H](Cc1ccc2ccccc2c1)NC(C)=O)C(=O)N[C@@H](CCCN=C(N)N)C(=O)N[C@H](Cc1cccnc1)C(=O)N[C@@H](CC(C)C)C(=O)N[C@@H](CCCN=C(N)N)C(=O)N1CCC[C@H]1C(=O)N[C@@H](CC(N)=O)C(N)=O [listing 1 of 2 here]	8.22
